Reference: ChEMBL document CHEMBL1158372, “Design, synthesis, and biological evaluation of novel triazole derivatives as inhibitors of cytochrome P450 14alpha-demethylase” (2009)
Converted amounts (≈) assume the structure as drawn.

How the values were obtained:
Assay type in all cases: functional
Candida albicans = experiment: Antifungal activity against Candida albicans ATCC 76615 after 24 hrs by micro-broth dilution method; conditions: ATCC 76615, 24 h
Procedure, shortened: (§1)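 NCCLS (M27-A2) broth microdilution in 96-well format. Compounds in DMSO, serially diluted in growth medium, inoculated, incubated at 35 °C, and read at 24 h (C. albicans ATCC76615) or 72 h (Cry. neoformans ATCC32609). MIC80 is the first well with about 80% less growth than the drug-free well. Three independent runs per agent; the mean of replicates is reported.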

Cryptococcus neoformans = experiment: Antifungal activity against Cryptococcus neoformans ATCC 32609 after 72 hrs by micro-broth dilution method; conditions: ATCC 32609, 72 h; procedure, shortened: as §1
Candida parapsilosis = experiment: Antifungal activity against Candida parapsilosis by micro-broth dilution method; conditions: Lodderomyces parapsilosis
Procedure, shortened: (§2)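 Broth microdilution in 96-well plates following the NCCLS method. DMSO solutions of test agents were serially diluted in growth medium, inoculated, and incubated at 35 °C. MIC80 is the first well showing roughly 80% growth reduction versus the drug-free control. C. albicans ATCC76615 and Cry. neoformans ATCC32609 served as quality-control strains. Each test was done three times; the mean of replicates is reported.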

Candida tropicalis = experiment: Antifungal activity against Candida tropicalis by micro-broth dilution method; procedure, shortened: as §2
Trichophyton rubrum = experiment: Antifungal activity against Trichophyton rubrum by micro-broth dilution method; procedure, shortened: as §2
Pichia kudriavzevii = experiment: Antifungal activity against Candida krusei by micro-broth dilution method; procedure, shortened: as §2
Nannizzia gypsea = experiment: Antifungal activity against Microsporum gypseum by micro-broth dilution method; procedure, shortened: as §2
Aspergillus fumigatus = experiment: Antifungal activity against Aspergillus fumigatus by micro-broth dilution method; procedure, shortened: as §2

Row | SMILES | MIC80 (Candida albicans) [µg/mL] | MIC80 (Cryptococcus neoformans) [µg/mL] | MIC80 (Candida parapsilosis) [µg/mL] | MIC80 (Candida tropicalis) [µg/mL] | MIC80 (Trichophyton rubrum) [µg/mL] | MIC80 (Pichia kudriavzevii) [µg/mL] | MIC80 (Nannizzia gypsea) [µg/mL] | MIC80 (Aspergillus fumigatus) [µg/mL]
1 | C[C@@H](c1ncncc1F)[C@](O)(Cn1cncn1)c1ccc(F)cc1F [VORICONAZOLE] | 0.0156 (≈ 0.0447 µM) | 0.0156 (≈ 0.0447 µM) | 0.0039 (≈ 0.0112 µM) | 0.0039 (≈ 0.0112 µM) | 0.0625 (≈ 0.179 µM) | 0.0625 (≈ 0.179 µM) | 0.0039 (≈ 0.0112 µM) | 0.25 (≈ 0.716 µM)
2 | CC(=O)N1CCN(c2ccc(OCC3COC(Cn4ccnc4)(c4ccc(Cl)cc4Cl)O3)cc2)CC1 (stereo not drawn) [KETOCONAZOLE] | 0.0156 (≈ 0.0294 µM) | 0.0625 (≈ 0.118 µM) | 0.0625 (≈ 0.118 µM) | 0.0625 (≈ 0.118 µM) | 0.0625 (≈ 0.118 µM) | 0.25 (≈ 0.47 µM) | 0.0156 (≈ 0.0294 µM) | 1 (≈ 1.88 µM)
3 | CCC(C)n1ncn(-c2ccc(N3CCN(c4ccc(OCC5COC(Cn6cncn6)(c6ccc(Cl)cc6Cl)O5)cc4)CC3)cc2)c1=O (stereo not drawn) [ITRACONAZOLE] | 0.0625 (≈ 0.0886 µM) | 0.125 (≈ 0.177 µM) | 0.125 (≈ 0.177 µM) | 0.125 (≈ 0.177 µM) | 0.125 (≈ 0.177 µM) | 0.5 (≈ 0.709 µM) | 0.0625 (≈ 0.0886 µM) | 0.5 (≈ 0.709 µM)
4 | C=CCN(Cc1ccc(C(=O)Oc2ccccc2C(=O)OC)cc1)CC(O)(Cn1cncn1)c1ccc(F)cc1F (stereo not drawn) | 0.0625 (≈ 0.111 µM) | > 64 | 4 (≈ 7.11 µM) | 16 (≈ 28.4 µM) | 64 (≈ 114 µM) | 16 (≈ 28.4 µM) | 4 (≈ 7.11 µM) | > 64
5 | C[C@@H]1[C@H](O)[C@@H](C)/C=C/C=C/C=C/C=C/C=C/C=C/C=C/[C@H](O[C@@H]2O[C@H](C)[C@@H](O)[C@H](N)[C@@H]2O)C[C@@H]2O[C@](O)(C[C@@H](O)C[C@@H](O)[C@H](O)CC[C@@H](O)C[C@@H](O)CC(=O)O[C@H]1C)C[C@H](O)[C@H]2C(=O)O [AMPHOTERICIN B] | 2 (≈ 2.16 µM) | 2 (≈ 2.16 µM) | 2 (≈ 2.16 µM) | 2 (≈ 2.16 µM) | 2 (≈ 2.16 µM) | 2 (≈ 2.16 µM) | 2 (≈ 2.16 µM) | 64 (≈ 69.3 µM)
6 | C=CCN(Cc1ccccc1F)CC(O)(Cn1cncn1)c1ccc(F)cc1F (stereo not drawn) | 0.0039 (≈ 0.00969 µM) | 0.0625 (≈ 0.155 µM) | 0.0156 (≈ 0.0388 µM) | 0.0625 (≈ 0.155 µM) | 0.25 (≈ 0.621 µM) | 0.0156 (≈ 0.0388 µM) | 0.0039 (≈ 0.00969 µM) | > 64
7 | C=CCN(Cc1ccc(C(=O)OCCCCC)cc1)CC(O)(Cn1cncn1)c1ccc(F)cc1F (stereo not drawn) | 1 (≈ 2.01 µM) | 1 (≈ 2.01 µM) | 1 (≈ 2.01 µM) | 1 (≈ 2.01 µM) | 0.25 (≈ 0.501 µM) | 1 (≈ 2.01 µM) | 1 (≈ 2.01 µM) | > 64
8 | C=CCN(Cc1ccc(C(=O)Oc2ccccc2)cc1)CC(O)(Cn1cncn1)c1ccc(F)cc1F (stereo not drawn) | 1 (≈ 1.98 µM) | 1 (≈ 1.98 µM) | 1 (≈ 1.98 µM) | 1 (≈ 1.98 µM) | 16 (≈ 31.7 µM) | 1 (≈ 1.98 µM) | 1 (≈ 1.98 µM) | > 64

Results, then the compound that gave them:

Row | MIC80 (Candida albicans) [µg/mL] | MIC80 (Cryptococcus neoformans) [µg/mL] | MIC80 (Candida parapsilosis) [µg/mL] | MIC80 (Candida tropicalis) [µg/mL] | MIC80 (Trichophyton rubrum) [µg/mL] | MIC80 (Pichia kudriavzevii) [µg/mL] | MIC80 (Nannizzia gypsea) [µg/mL] | MIC80 (Aspergillus fumigatus) [µg/mL] | SMILES
9 | 0.25 (≈ 0.516 µM) | 1 (≈ 2.06 µM) | 1 (≈ 2.06 µM) | 1 (≈ 2.06 µM) | 1 (≈ 2.06 µM) | 1 (≈ 2.06 µM) | 1 (≈ 2.06 µM) | > 64 | C=CCN(Cc1ccc(C(=O)OCCCC)cc1)CC(O)(Cn1cncn1)c1ccc(F)cc1F (stereo not drawn)
10 | 0.0625 (≈ 0.135 µM) | 0.25 (≈ 0.54 µM) | 0.25 (≈ 0.54 µM) | 0.25 (≈ 0.54 µM) | 0.25 (≈ 0.54 µM) | 0.0625 (≈ 0.135 µM) | 0.0625 (≈ 0.135 µM) | 4 (≈ 8.63 µM) | C=CCN(Cc1ccc(Br)cc1)CC(O)(Cn1cncn1)c1ccc(F)cc1F (stereo not drawn)
11 | 0.0039 (≈ 0.00854 µM) | 1 (≈ 2.19 µM) | 1 (≈ 2.19 µM) | 0.25 (≈ 0.548 µM) | 0.25 (≈ 0.548 µM) | 0.0625 (≈ 0.137 µM) | 0.25 (≈ 0.548 µM) | > 64 | C=CCN(Cc1ccc(C(=O)OCC)cc1)CC(O)(Cn1cncn1)c1ccc(F)cc1F (stereo not drawn)
12 | 0.0156 (≈ 0.0392 µM) | 0.0625 (≈ 0.157 µM) | 0.0625 (≈ 0.157 µM) | 0.0625 (≈ 0.157 µM) | 0.0625 (≈ 0.157 µM) | 0.0625 (≈ 0.157 µM) | 0.0039 (≈ 0.00979 µM) | > 64 | C=CCN(Cc1ccccc1C)CC(O)(Cn1cncn1)c1ccc(F)cc1F (stereo not drawn)
13 | 0.0156 (≈ 0.0363 µM) | 0.25 (≈ 0.582 µM) | 0.0625 (≈ 0.146 µM) | 0.25 (≈ 0.582 µM) | 0.25 (≈ 0.582 µM) | 0.0625 (≈ 0.146 µM) | 0.0156 (≈ 0.0363 µM) | > 64 | C=CCN(Cc1ccc([N+](=O)[O-])cc1)CC(O)(Cn1cncn1)c1ccc(F)cc1F (stereo not drawn)
14 | 0.25 (≈ 0.597 µM) | 0.25 (≈ 0.597 µM) | 0.25 (≈ 0.597 µM) | 0.25 (≈ 0.597 µM) | 0.25 (≈ 0.597 µM) | 0.0625 (≈ 0.149 µM) | 0.0625 (≈ 0.149 µM) | 16 (≈ 38.2 µM) | C=CCN(Cc1ccc(Cl)cc1)CC(O)(Cn1cncn1)c1ccc(F)cc1F (stereo not drawn)
15 | 0.0625 (≈ 0.135 µM) | 0.25 (≈ 0.54 µM) | 0.25 (≈ 0.54 µM) | 0.0625 (≈ 0.135 µM) | 0.25 (≈ 0.54 µM) | 0.25 (≈ 0.54 µM) | 0.0156 (≈ 0.0337 µM) | > 64 | C=CCN(Cc1ccccc1Br)CC(O)(Cn1cncn1)c1ccc(F)cc1F (stereo not drawn)
16 | 0.0156 (≈ 0.0392 µM) | 0.0625 (≈ 0.157 µM) | 0.25 (≈ 0.627 µM) | 0.25 (≈ 0.627 µM) | 1 (≈ 2.51 µM) | 0.0625 (≈ 0.157 µM) | 0.0156 (≈ 0.0392 µM) | > 64 | C=CCN(Cc1ccc(C)cc1)CC(O)(Cn1cncn1)c1ccc(F)cc1F (stereo not drawn)
